# Tested on: Mycobacterium tuberculosis
# Experiment: Antimycobacterial activity against isoniazid/rifampicin/ethambutol-resistant Mycobacterium tuberculosis clinical isolate after 4 days by Alamar blue assay
# Type: functional
# Details: 96 h
# Summary of the method: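 Microplate Alamar blue assay against M. tuberculosis H37Rv (sensitive to isoniazid, rifampicin and ethambutol) and a clinical isolate resistant to all three drugs. Compounds were tested at 256, 128, 64, 32, 16, 8, 4, 2 and 1 µg/mL. Isoniazid, rifampicin, ethambutol and ofloxacin controls were run under the same conditions. MIC is given in µg/mL and converted to µM.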
row,Compound,MIC [µM]
1,NNC(=O)c1ccncc1 [ISONIAZID],58.3
2,C(=C\c1cccs1)/C1=N[C@@H](Cc2ccccc2)CO1,7.4
3,CC1COc2c(N3CCN(C)CC3)c(F)cc3c(=O)c(C(=O)O)cn1c23 (stereo unspecified) [OFLOXACIN],5.5
4,O=C(/C=C/c1ccccc1)N[C@H](CO)Cc1ccccc1,56.8
5,Fc1ccc(/C=C/C2=N[C@@H](Cc3ccccc3)CO2)cc1,56.9
6,CC[C@@H](CO)NCCN[C@@H](CC)CO [ETHAMBUTOL],> 1250
7,C(=C\c1ccccc1)/C1=N[C@@H](Cc2ccccc2)CO1,30.4
8,O=C(/C=C/c1ccc(F)cc1)N[C@H](CO)Cc1ccccc1,53.4
9,Clc1ccc(/C=C/C2=N[C@@H](Cc3ccccc3)CO2)cc1,26.9
10,O=C(/C=C/c1ccc(OCc2ccccc2)cc1)N[C@H](CO)Cc1ccccc1,41.2
11,CO[C@H]1/C=C/O[C@@]2(C)Oc3c(C)c(O)c4c(O)c(c(/C=N/N5CCN(C)CC5)c(O)c4c3C2=O)NC(=O)/C(C)=C\C=C\[C@H](C)[C@H](O)[C@@H](C)[C@@H](O)[C@@H](C)[C@H](OC(C)=O)[C@@H]1C [RIFAMPIN],19.4
12,COc1ccc(/C=C/C(=O)N[C@H](CO)Cc2ccccc2)cc1,51.3
13,O=C(/C=C/c1ccc(Cl)cc1)N[C@H](CO)Cc1ccccc1,50.6
14,O=C(/C=C/c1cccs1)N[C@H](CO)Cc1ccccc1,55.6
15,COc1ccc(/C=C/C2=N[C@@H](Cc3ccccc3)CO2)cc1,6.8
16,C(=C\c1ccc(OCc2ccccc2)cc1)/C1=N[C@@H](Cc2ccccc2)CO1,21.6

# — ChEMBL document CHEMBL4002631, “Synthesis, antimycobacterial and cytotoxic activity of α,β-unsaturated amides and 2,4-disubstituted oxazoline derivatives” (Bioorg Med Chem Lett, 2017)
